The subject of assay [1] is A549. Description: Cell cycle arrest in human A549 cells assessed as accumulation at G2/M phase at 7.5 nM after 24 hrs by propidium iodide staining based flow cytometry (reference value: 11 +/- 4%). It is filed as functional. In outline: (§1)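 A549 cells kept in DMEM (1 g/L glucose, 2 mM glutamine, antibiotics, amphotericin B, 10% FBS), treated 24 h with compound from 10 mM DMSO stock; fixed, RNase-treated, stained with propidium iodide, DNA content read by flow cytometry for phase distribution. Average (±SD) of two experiments.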
(In general: In flow cytometry, cells or beads pass a laser one at a time.)

Assay [2] concerns HT-29. Description: Inhibition of VEGF protein secretion in human HT-29 cells assessed as VEGF protein level at 3 nM after 48 hrs by ELISA (reference value: 100%). It is filed as functional. Set-up: scale not given: the % may be the effect or the level left. In outline: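 HT-29 cells (1.5 x 10^5 per well, six-well plate) seeded 24 h, then treated 48 h with DMSO control; secreted VEGF in culture supernatant measured by human VEGF ELISA kit, expressed as percentage of control. At least three measurements.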
On the technique in general: ELISA stands for enzyme-linked immunosorbent assay.

The subject of assay [3] is A549. Briefly: Cell cycle arrest in human A549 cells assessed as accumulation at G2/M phase at antiproliferative IC50 after 24 hrs by propidium iodide staining based flow cytometry. Format: functional. In short, it runs like this:
as §1

The test system of assay [4] is HT-29. Description: Downregulation of c-Myc gene expression in human HT-29 cells assessed as c-Myc mRNA level at 3 nM after 48 hrs by RT-PCR method (reference value: 100%). Format: functional. In outline: (§2)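 HT-29 cells (1.5 x 10^5 per well, six-well plate) seeded 24 h, then exposed 48 h with DMSO control; total RNA extracted, target mRNA quantified by TaqMan RT-qPCR, normalized to β-actin, expressed as percentage of control. At least three measurements; one-sample t-tests.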

The test system of assay [5] is HT-29. Briefly: Downregulation of hTERT gene expression in human HT-29 cells assessed as hTERT mRNA level at 3 nM after 48 hrs by RT-PCR method (reference value: 100%). It is filed as functional. In short, it runs like this: as §2
Assay [6] concerns A549. Briefly: Cell cycle arrest in human A549 cells assessed as accumulation at G0/G1 phase at 7.5 nM after 24 hrs by propidium iodide staining based flow cytometry (reference value: 73 +/- 3%). Format: functional. In short, it runs like this: as §1
The subject of assay [7] is A549. Briefly: Cell cycle arrest in human A549 cells assessed as accumulation at S phase at 7.5 nM after 24 hrs by propidium iodide staining based flow cytometry (reference value: 15 +/- 6%). Format: functional. In short, it runs like this: as §1
Assay [8] deals with A549. Briefly: Cell cycle arrest in human A549 cells assessed as accumulation at sub-G0 phase at 7.5 nM after 24 hrs by propidium iodide staining based flow cytometry (reference value: 2 +/- 1%). Format: functional. In outline: as §1
The subject of a further assay is MCF7. Description: Antiproliferative activity against human MCF7 cells after 2 days by MTT assay. It is filed as functional, cell-based. To be noted: MCF7, 48 h.
The test system of the next assay is HEK293. Description: Antiproliferative activity against HEK293 cells after 2 days by MTT assay. Format: ADME, cell-based. The following applies: Homo sapiens, HEK293, 48 h.
Assay [9] concerns HT-29. Description: Downregulation of VEGF gene expression in human HT-29 cells assessed as VEGF mRNA level at 3 nM after 48 hrs by RT-PCR method (reference value: 100%). Format: functional. In outline: as §2
Assay [10] deals with HT-29. Description: Antiproliferative activity against human HT-29 cells after 2 days by MTT assay. Format: functional, cell-based. To be noted: HT-29, 48 h.
Assay [11] concerns A549. Description: Antiproliferative activity against human A549 cells after 2 days by MTT assay. To be noted: A549, 48 h. It is filed as functional, cell-based.
Assay [12] has as its system A549. Description: Cell cycle arrest in human A549 cells assessed as accumulation at S phase at 50 nM after 24 hrs by propidium iodide staining based flow cytometry (reference value: 15 +/- 6%). It is filed as functional. In short, it runs like this:
(§3)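 A549 cells maintained in DMEM (1 g/L glucose, 2 mM glutamine, penicillin/streptomycin/amphotericin B, 10% FBS) and treated for 24 h. Cells were then fixed, RNase-treated and stained with propidium iodide. DNA content was measured by flow cytometry to give cell-cycle phase distribution, including a sub-G1 peak. Data are means (±SD) of two experiments.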

Assay [13] relates to A549. Description: Cell cycle arrest in human A549 cells assessed as accumulation at sub-G0 phase at 50 nM after 24 hrs by propidium iodide staining based flow cytometry (reference value: 2 +/- 1%). Format: functional. In short, it runs like this:
as §3

For assay [14], the system named is HT-29. Description: Downregulation of VEGF gene expression in human HT-29 cells assessed as VEGF mRNA level at 2 nM after 48 hrs by RT-PCR method (reference value: 100%). Format: functional. In outline:
(§4)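 HT-29 cells were taken at 70–80% confluence and seeded at 1.5 x 10^5 per well. After 24 h they were exposed to compound for 48 h. Total RNA was isolated and TaqMan RT-qPCR run for VEGF-A, c-MYC and hTERT, normalized to β-actin. Expression is given as percent of DMSO control, with at least three measurements and one-sample t-tests.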

Assay [15] deals with HT-29. Briefly: Downregulation of c-Myc gene expression in human HT-29 cells assessed as c-Myc mRNA level at 2 nM after 48 hrs by RT-PCR method (reference value: 100%). It is filed as functional. In short, it runs like this: as §4
In assay [16] the test system is HT-29. Description: Inhibition of VEGF protein secretion in human HT-29 cells assessed as VEGF protein level at 2 nM after 48 hrs by ELISA (reference value: 100%). Set-up: scale not given: the % may be the effect or the level left. Format: functional.
Assay [17] deals with A549. Description: Cell cycle arrest in human A549 cells assessed as accumulation at G2/M phase at 50 nM after 24 hrs by propidium iodide staining based flow cytometry (reference value: 11 +/- 4%). Format: functional. In outline:
as §3

Assay [18] concerns A549. Briefly: Cell cycle arrest in human A549 cells assessed as accumulation at G0/G1 phase at 50 nM after 24 hrs by propidium iodide staining based flow cytometry (reference value: 73 +/- 3%). Format: functional. In short, it runs like this: as §3
The test system of assay [19] is HT-29. Briefly: Downregulation of hTERT gene expression in human HT-29 cells assessed as hTERT mRNA level at 2 nM after 48 hrs by RT-PCR method (reference value: 100%). Format: functional. In outline:
as §4

In assay [20] the test system is HT-29. Briefly: Inhibition of VEGF protein secretion in human HT-29 cells assessed as VEGF protein level at 40 nM after 48 hrs by ELISA (reference value: 100%). Set-up: scale not given: the % may be the effect or the level left. Format: functional.
For assay [21], the system named is HT-29. Description: Downregulation of c-Myc gene expression in human HT-29 cells assessed as c-Myc mRNA level at 40 nM after 48 hrs by RT-PCR method (reference value: 100%). It is filed as functional. In outline:
as §4

In assay [22] the test system is HT-29. Briefly: Inhibition of VEGF protein secretion in human HT-29 cells assessed as VEGF protein level at 10 nM after 48 hrs by ELISA (reference value: 100%). Format: functional. Set-up: scale not given: the % may be the effect or the level left.
The test system of assay [23] is HT-29. Description: Downregulation of VEGF gene expression in human HT-29 cells assessed as VEGF mRNA level at 40 nM after 48 hrs by RT-PCR method (reference value: 100%). It is filed as functional. In short, it runs like this: as §4
Assay [24] concerns HT-29. Description: Downregulation of VEGF gene expression in human HT-29 cells assessed as VEGF mRNA level at 10 nM after 48 hrs by RT-PCR method (reference value: 100%). Format: functional. In outline:
as §4

Assay [25] deals with HT-29. Briefly: Downregulation of hTERT gene expression in human HT-29 cells assessed as hTERT mRNA level at 10 nM after 48 hrs by RT-PCR method (reference value: 100%). It is filed as functional. In outline: as §4
The test system of assay [26] is HT-29. Description: Downregulation of hTERT gene expression in human HT-29 cells assessed as hTERT mRNA level at 40 nM after 48 hrs by RT-PCR method (reference value: 100%). It is filed as functional. In outline:
as §4

The test system of assay [27] is HT-29. Description: Downregulation of c-Myc gene expression in human HT-29 cells assessed as c-Myc mRNA level at 10 nM after 48 hrs by RT-PCR method (reference value: 100%). Format: functional. In short, it runs like this:
as §4

Our source for the Activity and IC50 values is ChEMBL document CHEMBL4196091 (Eur J Med Chem, 2018).

For orientation: IC50 means the concentration that inhibits the measured activity by half.

The source made the active and inactive calls. The rule behind the calls is not given here.

For the compound `COc1cc2c(c(OC)c1OC)-c1ccc(OC)c(=O)cc1[C@@H](NC(=O)CF)CC2`, the Activity is reported as 60% with A549 [1]; 88% in the assay with HT-29 [2]; greater than 100% in the assay on HT-29 [4]; greater than 100% with HT-29 [5]; 25% in the assay with A549 [6]; 15% with A549 [7]. Further, the Activity in the assay with A549 [8] was 2%; in the assay with HT-29 [9] it was greater than 100%. Besides, in the assay with A549 [3], the result was Active. Moreover, the IC50 with MCF7 came out at 7.3 nM; in the assay on HEK293 it was 7.1 nM; with HT-29 [10], 4.7 nM; in the assay on A549 [11] it was 7.83 nM.
Consider `COc1cc2c(c(OC)c1OC)-c1ccc(OC)c(=O)cc1[C@@H](NC(=O)c1cccc(C)c1)CC2`, for which the Activity in the assay on A549 [12] is 10%; in the assay on A549 [13] it was 16%; in the assay with HT-29 [14], 53%; in the assay on HT-29 [15] it was 44%; in the assay on HT-29 [16], 76%; with A549 [17] it was 45%. Further, the Activity is reported as 29% in the assay with A549 [18] and 74% in the assay with HT-29 [19]. For the same compound, the half-inhibitory concentration (IC50) is 5.6 nM with MCF7, 3.1 nM in the assay on HEK293, 2.23 nM in the assay with HT-29 [10] and 8.7 nM in the assay on A549 [11].
Take `COc1cc2c(c(OC)c1OC)-c1ccc(OC)c(=O)cc1[C@@H](NC(C)=O)CC2` [COLCHICINE]: the Activity in the assay on A549 [12] is listed as 11%; with A549 [13] it was 3%; with HT-29 [20], 61%; with HT-29 [21] it was 32%; in the assay on HT-29 [22], 100%; with A549 [17] it was 59%. Moreover, the Activity in the assay on HT-29 [23] was 41%; in the assay with HT-29 [24], greater than 100%; in the assay with HT-29 [25], greater than 100%; with HT-29 [26] it was 50%; with A549 [18], 27%; in the assay on HT-29 [27], greater than 100%. In the assay on A549 [11], half-maximal inhibition (IC50) was put at 12.2 nM.
